Measurements taken from ChEMBL document CHEMBL3425405, “Discovery of Small Molecules for Up-Regulating the Translation of Antiamyloidogenic Secretase, a Disintegrin and Metalloproteinase 10 (ADAM10), by Binding to the G-Quadruplex-Forming Sequence in the 5' Untranslated Region (UTR) of Its mRNA” (J Med Chem, 2015).
Calls of active or inactive are those of the source. The rule behind the calls is not given here.

Columns and labels:
HeLa [1] = experiment: Toxicity against human HeLa cells assessed as effect on cell morphology at 0.5 to 2.5 uM after 24 hrs; type: cell-based
In short: (§1)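 HeLa cells inspected for cell number and morphology before the luciferase read-out, after reporter-plasmid transfection and 24 h exposure to 0, 0.5, 1 or 2.5 μM compound.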

[2] = Binding affinity to ADAM10 A10-RNA QGRS (unknown origin) assessed as reduction in RNA G-quadruplex bands at 0.5 to 10 fold excess compound level by native gel electrophoresis method
In short: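 A10-RNA-Wt labeled with Cy3/Cy5 folded in 100 mM KCl, 10 mM Tris-HCl, 0.1 mM EDTA (pH 7.5): 95 °C for 5 min, then cooled to room temperature over 90 min. RNA (2 μM) incubated 5 min at room temperature in the dark with 0, 0.5, 1, 5 or 10-fold excess compound. Run on native 16% polyacrylamide gel at 4 °C.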

[3] = Toxicity against human HeLa cells assessed as reduction in cell viability after 24 hrs by MTT assay; type: cell-based
[4] = Binding affinity to 5'-end biotinylated ADAM10 A10-mutant RNA QGRS (unknown origin) by surface plasmon resonance assay method
In short: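 SPR with 5′-biotinylated A10-RNA-Wt or A10-RNA-Mut immobilized on a neutravidin chip in running buffer (50 mM Tris-HCl pH 7.5, 100 mM KCl). Ligand serial dilutions in running buffer injected at 20 μL/min for association, then dissociation. Chip regenerated with 50 mM NaOH between runs.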

HeLa [5] = experiment: Binding affinity to ADAM10 A10-RNA QGRS (unknown origin) transfected in human HeLa cells assessed as increase in ADAM10 translation efficiency at 1 uM after 24 hrs by Renilla/firefly dual luciferase reporter assay; type: cell-based
In short: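 HeLa cells transfected with 0.8 μg A10-Wt, A10-Mut or A10-Del plasmid (G-quadruplex motif upstream of Renilla in psiCHECK-2). Screening: 24 h at a single 2 μM concentration. Follow-up: plasmid for 12 h, then 0, 0.5, 1 or 2.5 μM for 24 h. Renilla normalized to firefly, relative to untreated control; mean ± SD of three independent measurements.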

HeLa [6] = experiment: Toxicity against human HeLa cells assessed as effect on cell number at 0.5 to 2.5 uM after 24 hrs; type: cell-based; in short: as §1

In the case of CCn1c2ccccc2c2cc(/C=C/c3cc(N4CCN(C)CC4)c4ccccc4[n+]3C)ccc21.[I-], the Activity (HeLa [1]) is reported as “Non-toxic”, the Activity [2] is reported as “Active” and the IC50 at 24 h [3] is reported as 20.9 µM. The Activity [4] was “inactive”, the Activity (HeLa [5]) was 46.9% and the Activity (HeLa [6]) was “Non-toxic”.
